According to ChEMBL document CHEMBL1671808, “Brassinin oxidase mediated transformation of the phytoalexin brassinin: structure of the elusive co-product, deuterium isotope effect and stereoselectivity” (2011):
Several values for one entry are separate records, joined by “and”; a condition that tells them apart may be missing. Equal values may be shown once. Activity calls are given as the source filed them. The calls are words filed in the database; no cut-off is given here.

Columns and labels:
Plenodomus lingam [1] = assay: Inhibition of Leptosphaeria maculans BoLm assessed as conversion of brassinin to indole-3-carboxaldehyde at 0.30 mM
Method in brief: (§1)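 Initial-velocity assays with purified BOLm: product added at fixed 0.30 or 0.60 mM, brassinin varied 0.05–0.30 mM at saturating PMS (1 mM); also PMS varied […] with brassinin fixed at 0.05, 0.10 or 0.15 mM; standard DEA pH 8.2 assay, HPLC quantitation.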

Plenodomus lingam [2] = assay: Activity of Leptosphaeria maculans BoLm relative to Brassinin; conditions: tested as the 2H-labelled form
Plenodomus lingam [3] = assay: Activity of Leptosphaeria maculans BoLm in presence of PMSF reagent relative to control
Method in brief: (§2)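 Purified BOLm was incubated in a reaction buffer with each modifier: BUT 10 mM, EAM 2.5 mM, NAI 2.5 mM or DEPC 2.5 mM in 100 mM phosphate pH 7.5; IAA 2.5 mM in 100 mM MES pH 6.0; PMSF 2.5 mM in 100 mM phosphate pH 8.1. Residual activity was then read in the standard brassinin/PMS HPLC assay. Result is specific activity as a percentage of untreated enzyme.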

Plenodomus lingam [4] = assay: Activity of Leptosphaeria maculans BoLm in presence of BUT reagent relative to control; method in brief: as §2
Plenodomus lingam [5] = assay: Activity of Leptosphaeria maculans BoLm in presence of EDC reagent relative to control
Method in brief: (§3)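 Purified BOLm was treated with the carboxyl-specific reagent (WRK or EDC, 5–50 mM) in 100 mM MES pH 6.0 at 20 °C. Aliquots taken at time intervals were assayed for residual activity in the standard brassinin/PMS HPLC assay. Activity is given as a percentage of untreated enzyme. For WRK, kobs came from ln residual activity versus time, and K_I and k2 from 1/kobs versus 1/[WRK].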

Plenodomus lingam [6] = assay: Activity of Leptosphaeria maculans BoLm
Method in brief: (§4)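 BOLm purified from 3-phenylindole-induced L. maculans BJ-125 liquid cultures. Assay buffer: 20 mM DEA pH 8.2, 1.0 mM DTT, 0.1% Triton X-100, with 1.0 mM PMS as electron acceptor, which is saturating. Substrate was varied over 0.05–1.0 mM for brassinin or 0.05–2.8 mM for the carbamate. Reactions ran 20 min at 20 °C and were stopped and extracted with EtOAc. Indole-3-carboxaldehyde was quantified by HPLC-DAD against calibration curves. kcat and Km were taken from saturation curves. Four independent experiments.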

Plenodomus lingam [7] = assay: Activity of Leptosphaeria maculans BoLm in presence of WRK reagent relative to control; method in brief: as §3
Plenodomus lingam [8] = assay: Ratio of kcat to Km for Leptosphaeria maculans BoLm; method in brief: as §4
Plenodomus lingam [9] = assay: Activity of Leptosphaeria maculans BoLm in presence of EAM reagent relative to control; method in brief: as §2
Plenodomus lingam [10] = assay: Activity of Leptosphaeria maculans BoLm in presence of IAA reagent relative to control; method in brief: as §2
Plenodomus lingam [11] = assay: Activity of Leptosphaeria maculans BoLm at 0.05 to 1.0 mM; method in brief: as §4
Plenodomus lingam [12] = assay: Activity of Leptosphaeria maculans BoLm in presence of NAI reagent relative to control; method in brief: as §2
Plenodomus lingam [13] = assay: Activity of Leptosphaeria maculans BoLm in presence of DEPC reagent relative to control; method in brief: as §2
Plenodomus lingam [14] = assay: Selectivity ratio of compound to dideuterated brassinin for Leptosphaeria maculans BoLm activity
Method in brief: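 Kinetic isotope effect = (kcat/Km)H / (kcat/Km)D. Purified BOLm at pH 8.2 with saturating PMS (1.0 mM), 20 °C, 20 min. Substrate was varied over 0.05–1.0 mM (brassinin series) or 0.05–2.8 mM (carbamate series), comparing natural-abundance and deuterated substrates. Product was quantified by HPLC. Four independent experiments.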

Plenodomus lingam [15] = assay: Activity of Leptosphaeria maculans BoLm in presence of H218O relative to Brassinin; conditions: tested as the 2H-labelled form
Plenodomus lingam [16] = assay: Activity of Leptosphaeria maculans BoLm at 0.05 to 2.8 mM
Method in brief: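 Purified BOLm from 3-phenylindole-induced L. maculans BJ-125 cultures; substrate varied 0.05–2.8 mM with saturating PMS (1.0 mM) in 20 mM DEA pH 8.2, 1 mM DTT, 0.1% Triton X-100; 20 °C, 20 min; EtOAc extraction, HPLC-DAD quantitation of indole-3-carboxaldehyde against calibration curves; kcat, Km from saturation curves; four independent experiments.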

Plenodomus lingam [17] = assay: Ratio of kcat to Km for Leptosphaeria maculans BoLm to ratio of kcat to Km for Leptosphaeria maculans BoLm with the deuterated substrate; conditions: tested as the 2H-labelled form
Plenodomus lingam [18] = assay: Antifungal activity against Leptosphaeria maculans isolate BJ 125 assessed as growth inhibition at 0.50 mM relative to control; format: functional; design: scale not given: the % may be the effect or the level left
Method in brief: (§5)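 Mycelial growth inhibition of L. maculans isolate BJ 125 tested at 0.50, 0.25 and 0.12 mM; growth compared with control cultures grown without compound under otherwise identical conditions.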

Plenodomus lingam [19] = assay: Inhibition of Leptosphaeria maculans BoLm assessed as conversion of brassinin to indole-3-carboxaldehyde at 0.60 mM; method in brief: as §1
Plenodomus lingam [20] = assay: Antifungal activity against Leptosphaeria maculans isolate BJ 125 assessed as growth inhibition; format: functional; design: scale not given: the % may be the effect or the level left; method in brief: as §5

## O=Cc1c[nH]c2ccccc12
Plenodomus lingam [1]
  inhibition: inactive

## CSC(=S)NCc1c[nH]c2ccccc12
Plenodomus lingam [2]
  Activity: 26%
Plenodomus lingam [3]
  Activity: 108%
Plenodomus lingam [4]
  Activity: 95%
Plenodomus lingam [5]
  Activity: 38%
Plenodomus lingam [6]
  Km: 96 µM
Plenodomus lingam [6]; tested as the 2H-labelled form
  Km: 151 µM and 94 µM and 96 µM
  kcat: 0.84 s⁻¹ and 0.47 s⁻¹
Plenodomus lingam [7]
  Activity: 17%
Plenodomus lingam [8]
  kcat/Km: 9900 M⁻¹ s⁻¹
Plenodomus lingam [9]
  Activity: 97%
Plenodomus lingam [10]
  Activity: 106%
Plenodomus lingam [11]
  kcat: 0.95 s⁻¹
Plenodomus lingam [11]; tested as the 2H-labelled form
  kcat: 0.28 s⁻¹
Plenodomus lingam [12]
  Activity: 111%
Plenodomus lingam [13]
  Activity: 103%
Plenodomus lingam [14]
  Ratio: 4
Plenodomus lingam [15]
  Activity: 23%

## COC(=O)NCc1c[nH]c2ccccc12
Plenodomus lingam [16]
  kcat: 5.62 s⁻¹
Plenodomus lingam [16]; tested as the 2H-labelled form
  kcat: 1.15 s⁻¹
Plenodomus lingam [6]
  Km: 622 µM
Plenodomus lingam [6]; tested as the 2H-labelled form
  Km: 501 µM
Plenodomus lingam [8]
  kcat/Km: 9040 M⁻¹ s⁻¹
Plenodomus lingam [8]; tested as the 2H-labelled form
  kcat/Km: 2300 M⁻¹ s⁻¹
Plenodomus lingam [17]
  Ratio: 3.9

## CSC(N)=S
Plenodomus lingam [18]
  Activity: 18%
Plenodomus lingam [19]
  inhibition: inactive
Plenodomus lingam [20]
  Activity: 18%
